Data from ChEMBL document CHEMBL5252669, “Semisynthetic blasticidin S ester derivatives show enhanced antibiotic activity” (RSC Med Chem, 2023).
In brackets after ≈: the same amount, converted by molar mass. Activity calls are given as the source filed them. No cut-off for these calls is given here.

Assays:
[1] = Selectivity index, ratio of CC50 for human MRC5 cells to IC50 for Klebsiella pneumoniae ATCC 29665; format: toxicity; settings: read-out: Ratio CC50/IC50
[2] = Selectivity index, ratio of CC50 for human MRC5 cells to IC50 for NorA deleted Staphylococcus aureus; format: toxicity; settings: read-out: Ratio CC50/IC50
[3] = Cytotoxicity against human MRC5 cells incubated for 24 hrs by MTS assay; format: toxicity, cell-based
Summary of the method: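 MRC-5 lung fibroblasts seeded 5000 per well; medium replaced with compound 16–192 μg mL−1 or matching 1:1 methanol:water vehicle; 24 h, then MTS 3–4 h; absorbance 490 nm; viability relative to untreated cells, normalized to vehicle; CC50 from two independent assays in duplicate, mean ± SD.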

Pseudomonas aeruginosa = assay: Antibacterial activity against MexAB-OprM deleted Pseudomonas aeruginosa incubated for 16 hrs by broth microdilution method; format: functional, organism-based; settings: for IC50: 16 h; for MIC: time 16 hrs
[4] = Selectivity index, ratio of CC50 for human MRC5 cells to IC50 for Staphylococcus aureus; format: toxicity; settings: read-out: Ratio CC50/IC50
Staphylococcus aureus [5] = assay: Antibacterial activity against NorA deleted Staphylococcus aureus assessed as zone of inhibition incubated for 18 hrs by spot on lawn assay; format: functional, organism-based
Summary of the method: (§1)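 Overnight LB cultures diluted to OD600 0.01 in 0.7% LB top agar, overlaid on 1.5% LB agar; 5 mg mL−1 aqueous compound spotted at 35, 25, 10 and 5 μg with 1:1 water/methanol vehicle spot; 37 °C, 18 h; inhibition zone diameter measured by ruler.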

Staphylococcus aureus [6] = assay: Antibacterial activity against methicillin resistant Staphylococcus aureus assessed as zone of inhibition incubated for 18 hrs by spot on lawn assay; format: functional, organism-based
Summary of the method: (§2)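 Spot-on-lawn assay. Plates of 1.5% agar in LB were overlaid with 0.7% LB agar seeded with overnight culture at 0.01 OD600. Aqueous 5 mg mL−1 solutions were spotted at 35, 25, 10 and 5 μg, with a 1:1 water/methanol vehicle spot. After 18 h at 37 °C, inhibition zone diameters were measured with a ruler.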

Enterococcus [7] = assay: Antibacterial activity against vancomycin-resistant Enterococcus assessed as zone of inhibition incubated for 18 hrs by spot on lawn assay; format: functional, organism-based; summary of the method: as §2
[8] = Selectivity index, ratio of CC50 for human MRC5 cells to IC50 for Acinetobacter baumannii ATCC 17978; format: toxicity; settings: read-out: Ratio CC50/IC50
Candida albicans [9] = assay: Antifungal activity against Candida albicans assessed as zone of inhibition incubated for 18 hrs by spot on lawn assay; format: functional, organism-based; summary of the method: as §1
Staphylococcus aureus [10] = assay: Antibacterial activity against Staphylococcus aureus assessed as zone of inhibition incubated for 18 hrs by spot on lawn assay; format: functional, organism-based; summary of the method: as §1
[11] = Selectivity index, ratio of CC50 for human MRC5 cells to IC50 for vancomycin-resistant Enterococcus; format: toxicity; settings: read-out: Ratio CC50/IC50
Klebsiella pneumoniae = assay: Antibacterial activity against Klebsiella pneumoniae ATCC 29665 incubated for 16 hrs by broth microdilution method; format: functional, organism-based; settings: for IC50: ATCC 29665, 16 h; for MIC: ATCC 29665, time 16 hrs
Staphylococcus aureus [12] = assay: Antibacterial activity against methicillin resistant Staphylococcus aureus ATCC 43300 incubated for 16 hrs by broth microdilution method; format: functional, organism-based; settings: for IC50: ATCC 43300, 16 h; for MIC: ATCC 43300, time 16 hrs
Summary of the method: (§3)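 Cation-adjusted Mueller-Hinton broth microdilution. Overnight cultures from single colonies were diluted to OD600 0.004. Final compound range was 256–2 μg mL−1 in 1:1 methanol/water vehicle, with doxycycline and vehicle controls. Plates were incubated 16 h at 37 °C. OD600 was normalized to controls, and MIC was the lowest concentration inhibiting >90% growth. Two biological replicates in duplicate; reported as a range.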

Enterococcus [13] = assay: Antibacterial activity against vancomycin-resistant Enterococcus incubated for 20 hrs by broth microdilution method
[14] = Selectivity index, ratio of CC50 for human MRC5 cells to IC50 for methicillin resistant Staphylococcus aureus; format: toxicity; settings: read-out: Ratio CC50/IC50
[15] = Selectivity index, ratio of CC50 for human MRC5 cells to IC50 for Enterococcus faecalis ATCC 29212; format: toxicity; settings: read-out: Ratio CC50/IC50
Staphylococcus aureus [16] = assay: Antibacterial activity against NorA deleted Staphylococcus aureus incubated for 16 hrs by broth microdilution method; format: functional, organism-based; settings: for IC50: 16 h; for MIC: time 16 hrs; summary of the method: as §3
Staphylococcus aureus [17] = assay: Antibacterial activity against wild type Staphylococcus aureus 8810 incubated for 16 hrs by broth microdilution method; format: functional, organism-based; settings: for IC50: Staphylococcus aureus, 8810, 16 h; for MIC: Staphylococcus aureus, 8810, time 16 hrs; summary of the method: as §3
Saccharomyces cerevisiae = assay: Antifungal activity against Saccharomyces cerevisiae incubated for 16 hrs by broth microdilution method; format: functional
Acinetobacter baumannii [18] = assay: Antibacterial activity against Acinetobacter baumannii ATCC 17978 incubated for 16 hrs by broth microdilution method; format: functional, organism-based; settings: for IC50: ATCC 17978, 16 h; for MIC: ATCC 17978, time 16 hrs
Candida albicans [19] = assay: Antifungal activity against Candida albicans incubated for 16 hrs by broth microdilution method; format: functional
Enterococcus faecalis [20] = assay: Antibacterial activity against Enterococcus faecalis ATCC 29212 assessed as zone of inhibition incubated for 18 hrs by spot on lawn assay; format: functional, organism-based; summary of the method: as §1
Enterococcus faecalis [21] = assay: Antibacterial activity against Enterococcus faecalis ATCC 29212 incubated for 20 hrs by broth microdilution method; settings: ATCC 29212, 20 h
[22] = Selectivity index, ratio of CC50 for human MRC5 cells to IC50 for MexAB-OprM deleted Pseudomonas aeruginosa; format: toxicity; settings: read-out: Ratio CC50/IC50
Acinetobacter baumannii [23] = assay: Potency index, ratio of blasticidin-S MIC to test compound MIC for Acinetobacter baumannii; format: functional
Escherichia coli = assay: Potency index, ratio of blasticidin-S MIC to test compound MIC for Escherichia coli; format: functional
Staphylococcus aureus [24] = assay: Potency index, ratio of blasticidin-S MIC to test compound MIC for Staphylococcus aureus; format: functional

Row | SMILES | selectivity ratio [1] | selectivity ratio [2] | CC50 at 24 h [3] [µg/mL] | IC50 (Pseudomonas aeruginosa) [µg/mL] | MIC (Pseudomonas aeruginosa) [µg/mL] | selectivity ratio [4] | selectivity ratio [8] | selectivity ratio [11] | IC50 (Klebsiella pneumoniae) [µg/mL] | MIC (Klebsiella pneumoniae) [µg/mL] | IC50 (Staphylococcus aureus [12]) [µg/mL] | MIC (Staphylococcus aureus [12]) [µg/mL] | IC50 (Enterococcus [13]) [µg/mL] | MIC (Enterococcus [13]) [µg/mL] | selectivity ratio [14] | selectivity ratio [15] | IC50 (Staphylococcus aureus [16]) [µg/mL] | MIC (Staphylococcus aureus [16]) [µg/mL] | IC50 (Staphylococcus aureus [17]) [µg/mL] | MIC (Staphylococcus aureus [17]) [µg/mL] | also measured
1 | CCCCOC(=O)[C@H]1O[C@@H](n2ccc(N)nc2=O)C=C[C@@H]1NC(=O)C[C@@H](N)CCN(C)C(=N)N | 0.3 | 0.6 | 21.2 (≈ 44.3 µM) | 79.8 (≈ 167 µM) | > 128 | 0.9 | 0.3 | 0.2 | 82.1 (≈ 172 µM) | > 128 | 28.1 (≈ 58.7 µM) | 64 (≈ 134 µM) | 130 (≈ 272 µM) | 256 (≈ 535 µM) | 0.7 | 1.3 | 34.6 (≈ 72.3 µM) | 64 (≈ 134 µM) | 23.9 (≈ 49.9 µM) | 64 (≈ 134 µM) | Activity (Staphylococcus aureus [5]): Active; Activity (Staphylococcus aureus [6]): Active; Activity (Enterococcus [7]): Active; Activity (Candida albicans [9]): inactive; Activity (Staphylococcus aureus [10]): Active; MIC (Saccharomyces cerevisiae): 64 µg/mL (≈ 134 µM); IC50 (Acinetobacter baumannii [18]): 61.5 µg/mL (≈ 129 µM); MIC (Acinetobacter baumannii [18]): > 128 µg/mL; MIC (Candida albicans [19]): > 256 µg/mL; Activity (Enterococcus faecalis [20]): Active; IC50 (Enterococcus faecalis [21]): 16.1 µg/mL (≈ 33.6 µM); MIC (Enterococcus faecalis [21]): 32 µg/mL (≈ 66.9 µM); selectivity ratio [22]: 0.3
2 | CN(CC[C@H](N)CC(=O)N[C@H]1C=C[C@H](n2ccc(N)nc2=O)O[C@@H]1C(N)=O)C(=N)N.Cl.Cl.Cl | 1 | 0.2 | 9.4 | 19.7 | 64 | 0.6 | 3 | 0.1 | 9.3 | 16 | 15.4 | 32 | 69.6 | 128 | 0.6 | 0.7 | 41.6 | 64 | 15.2 | 32 | PI (Acinetobacter baumannii [23]): 16; PI (Escherichia coli): 8; PI (Staphylococcus aureus [24]): 8; MIC (Saccharomyces cerevisiae): 64 µg/mL; IC50 (Acinetobacter baumannii [18]): 3 µg/mL; MIC (Acinetobacter baumannii [18]): 8 µg/mL; MIC (Candida albicans [19]): 256 µg/mL; IC50 (Enterococcus faecalis [21]): 12.9 µg/mL; MIC (Enterococcus faecalis [21]): 32 µg/mL; selectivity ratio [22]: 0.5
3 | COC(=O)[C@H]1O[C@@H](n2ccc(N)nc2=O)C=C[C@@H]1NC(=O)C[C@@H](N)CCN(C)C(=N)N | 0.5 | 0.8 | 18.3 (≈ 41.9 µM) | 35.1 (≈ 80.4 µM) | 128 (≈ 293 µM) | 1.6 | 1.8 | 0.6 | 34.3 (≈ 78.6 µM) | 64 (≈ 147 µM) | 10.4 (≈ 23.8 µM) | 16 (≈ 36.7 µM) | 31 (≈ 71 µM) | 64 (≈ 147 µM) | 1.7 | 2 | 21.5 (≈ 49.3 µM) | 32 (≈ 73.3 µM) | 11.4 (≈ 26.1 µM) | 32 (≈ 73.3 µM) | Activity (Staphylococcus aureus [5]): Active; Activity (Staphylococcus aureus [6]): Active; Activity (Enterococcus [7]): Active; Activity (Candida albicans [9]): inactive; Activity (Staphylococcus aureus [10]): Active; MIC (Saccharomyces cerevisiae): 32 µg/mL (≈ 73.3 µM); IC50 (Acinetobacter baumannii [18]): 10.2 µg/mL (≈ 23.4 µM); MIC (Acinetobacter baumannii [18]): 32 µg/mL (≈ 73.3 µM); MIC (Candida albicans [19]): > 256 µg/mL; Activity (Enterococcus faecalis [20]): Active; IC50 (Enterococcus faecalis [21]): 9.2 µg/mL (≈ 21.1 µM); MIC (Enterococcus faecalis [21]): 16 µg/mL (≈ 36.7 µM); selectivity ratio [22]: 0.5
4 | CCOC(=O)[C@H]1O[C@@H](n2ccc(N)nc2=O)C=C[C@@H]1NC(=O)C[C@@H](N)CCN(C)C(=N)N.Cl.Cl.Cl | 0.1 | 0.4 | 8.9 | 67 | > 128 | 0.8 | 0.3 | 0.3 | 73.9 | > 128 | 17 | 32 | 34.4 | 64 | 0.5 | 0.9 | 20 | 32 | 11.6 | 32 | Activity (Staphylococcus aureus [5]): Active; Activity (Staphylococcus aureus [6]): Active; Activity (Enterococcus [7]): Active; Activity (Candida albicans [9]): inactive; Activity (Staphylococcus aureus [10]): Active; MIC (Saccharomyces cerevisiae): 32 µg/mL; IC50 (Acinetobacter baumannii [18]): 30.4 µg/mL; MIC (Acinetobacter baumannii [18]): 64 µg/mL; MIC (Candida albicans [19]): > 256 µg/mL; Activity (Enterococcus faecalis [20]): Active; IC50 (Enterococcus faecalis [21]): 9.9 µg/mL; MIC (Enterococcus faecalis [21]): 16 µg/mL; selectivity ratio [22]: 0.1
5 | C#CCCCOC(=O)[C@H]1O[C@@H](n2ccc(N)nc2=O)C=C[C@@H]1NC(=O)C[C@@H](N)CCN(C)C(=N)N | 0.5 | 1.4 | 50.4 (≈ 103 µM) | 74.3 (≈ 152 µM) | > 128 | 2.6 | 0.8 | 0.7 | 92.3 (≈ 189 µM) | > 128 | 29.2 (≈ 59.8 µM) | 64 (≈ 131 µM) | 72.1 (≈ 148 µM) | 128 (≈ 262 µM) | 1.7 | 4.1 | 36 (≈ 73.7 µM) | 64 (≈ 131 µM) | 19.3 (≈ 39.5 µM) | 64 (≈ 131 µM) | Activity (Staphylococcus aureus [5]): Active; Activity (Staphylococcus aureus [6]): Active; Activity (Enterococcus [7]): Active; Activity (Candida albicans [9]): inactive; Activity (Staphylococcus aureus [10]): Active; MIC (Saccharomyces cerevisiae): 64 µg/mL (≈ 131 µM); IC50 (Acinetobacter baumannii [18]): 61.5 µg/mL (≈ 126 µM); MIC (Acinetobacter baumannii [18]): > 128 µg/mL; MIC (Candida albicans [19]): > 128 µg/mL; Activity (Enterococcus faecalis [20]): Active; IC50 (Enterococcus faecalis [21]): 12.2 µg/mL (≈ 25 µM); MIC (Enterococcus faecalis [21]): 32 µg/mL (≈ 65.5 µM); selectivity ratio [22]: 0.7
